# KCNK3 block: human KCNK3 channel inhibition, primary screen | hit rate 0.84% among 340,000 | CHO-KCNK3 thallium flux, FluxOR fluorescence; active compounds read low | O14649 | B-score at 10 µM;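 active means B-score under library mean minus 4 SD, starting fluorescence ratio at most library mean plus 5 SD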;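 further: more negative B-score means stronger inhibition of thallium flux through KCNK3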
# Kir21 block: Kir2.1 (mouse) channel inhibition; AID 1672; P35561; HEK293-Kir2.1, FluxOR thallium flux fluorescence; active compounds read low; B-score at 10 µM; hit rate 0.85% among 310,000;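 active means fluorescence ratio B-score at or below minus 3 SD of library scores, with starting-brightness B-score within 2 SD, cut at about -4.2 in these data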;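 further: channel flux triggered by added potassium and thallium sulfate stimulus; B-score of peak minus minimum fluorescence over baseline after thallium stimulus; more negative B-score means stronger Kir2.1 block with less thallium influx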
# Target sequence (P35561 whole entry, looked up): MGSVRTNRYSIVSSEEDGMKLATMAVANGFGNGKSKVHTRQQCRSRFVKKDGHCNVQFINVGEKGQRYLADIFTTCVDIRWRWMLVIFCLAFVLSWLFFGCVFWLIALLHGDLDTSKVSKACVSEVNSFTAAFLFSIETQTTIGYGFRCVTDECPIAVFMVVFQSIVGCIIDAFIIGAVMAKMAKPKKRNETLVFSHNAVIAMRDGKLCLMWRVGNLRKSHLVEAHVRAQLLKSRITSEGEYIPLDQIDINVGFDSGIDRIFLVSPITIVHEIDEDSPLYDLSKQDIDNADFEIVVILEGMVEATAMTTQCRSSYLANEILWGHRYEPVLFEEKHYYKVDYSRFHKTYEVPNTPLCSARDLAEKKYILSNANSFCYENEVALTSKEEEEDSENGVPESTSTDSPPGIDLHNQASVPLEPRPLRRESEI
# KCNQ1 act: potentiates or activates the human KCNQ1 potassium channel; P51787; CHO-K1 KCNQ1, thallium flux FluxOR fluorescence; active compounds read high; B-score at 10 µM; hit rate 0.35% among 310,000; AID 2648;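 active means fluorescence ratio B-score, a plate-corrected score, at least three library SD, with initial intensity B-score within 5 SD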
#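 System: CHO-K1 cells stably expressing KCNQ1 / Medium: assay buffer for compound exposure, DMSO matched across wells / Reagent: thallium- and potassium-containing depolarizing buffer / Compound: one concentration, matched DMSO / Incubation: 20 min compound pretreatment at room temperature / Measured by: kinetic FluxOR fluorescence, 10 s baseline plus 110 s post-stimulus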
# KCNQ1 inh: human KCNQ1 channel inhibition. P51787. CHO-K1 KCNQ1, FluxOR thallium flux fluorescence; active compounds read high. B-score at 10 µM. hit rate 1.3% among 310,000;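 active means compounds whose thallium flux B-score, printed positive for inhibition, exceeds three library SD while starting fluorescence stays within three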;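 further: channel opened by potassium depolarization with thallium stimulus after 20 min compound exposure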
# hERG rescue: shields human hERG channel from block by proarrhythmic agents; activation (rescue from dofetilide block), less the hit threshold, % at 10 µM; CHO-hERG, FluxOR thallium flux, dofetilide IC70 present; hit rate 0.51% among 310,000; Q12809;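 active means activation above the mean of controls blocked by dofetilide plus 5 SD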;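 further: thallium influx through hERG after potassium depolarization seen as dye fluorescence rise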
# KCNK9 inh: human KCNK9 channel inhibition | Q9NPC2 | HEK293 KCNK9, FluxOR thallium flux fluorescence; active compounds read low | B-score at 10 µM | hit rate 1.2% among 310,000 | AID 488922;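 active means ratio B-score over 3 SD below the library mean, with starting fluorescence within 5 SD of its mean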;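 further: negative B-score means less thallium flux so channel inhibition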
# The depositor's hits bear a star; i = inactive; / = no result shown. In the library only some 3.8% were active in any assay of this set; here they are far more common.
SMILES,KCNK3 block,Kir21 block,KCNQ1 act,KCNQ1 inh,hERG rescue,KCNK9 inh
[O-]c1ccccc1-[n+]1c(-c2ccccc2)cc(-c2ccccc2)cc1-c1ccccc1,i,-9.7*,i,6*,-41,-7.4*
CCCOC(=O)c1ccc(-[n+]2c(-c3ccccc3)cc(-c3ccccc3)cc2-c2ccccc2)cc1,i,-11*,i,12*,-36,-7.7*
COc1ccc(OC)c(NP(=O)(Oc2ccccc2)Oc2ccccc2)c1,i,-2,i,i,-5,i
CC1CCN(C(CC(=O)c2ccccc2)C(=O)c2ccccc2)CC1 (stereo not given),-9.1*,/,/,/,/,/
C/C(=N\NC(=O)c1ccccc1O)c1c(O)n(C2CCCCC2)c(=O)[nH]c1=O,i,-2,i,6*,-15,i
O=S(=O)(c1ccc(Cl)cc1)N1CCCC1c1cccnc1 (stereo not given),i,-5.2*,i,i,-3,i
Oc1ccc(Cl)cc1,i,/,/,/,/,/
Nc1ccc(S(=O)(=O)N2CCCCC2c2cccnc2)cc1 (stereo not given),i,-1.4,i,i,-3,i
Fc1ccccc1CCNCc1cccc2ccccc12,i,-12*,i,i,-9,i
COc1ccc(C(=O)O/N=C(/C(N)=O)P(=O)(OC(C)C)OC(C)C)cc1,i,-4.6*,i,i,3,i
O=C(O)c1ccc(-[n+]2c(-c3ccccc3)cc(-c3ccccc3)cc2-c2ccccc2)cc1,i,-0.64,i,i,-2,i
Cc1cc(N2CCCCC2)ccc1C=C1C(=O)N(C)C(=S)N(C)C1=O,i,-0.43,i,i,-9,i
O=S(=O)(c1ccccc1)N1CCCCC1c1cccnc1 (stereo not given),i,-2.5,i,i,8.4*,i
Oc1ccccc1-[n+]1c(-c2ccccc2)cc(-c2ccccc2)cc1-c1ccccc1,i,-12*,i,14*,-43,i
Cn1cc(C(=O)OCC(=O)Nc2ccccc2Cl)c2ccccc21,i,/,/,/,/,/
Nc1ccccc1-[n+]1c(-c2ccccc2)cc(-c2ccccc2)cc1-c1ccccc1,i,-5.8*,i,7*,-17,i
CCCC/C(=N\O)c1c[nH]c2ccccc12,i,-0.62,i,i,1,-7.5*
COc1cccc(CCNCc2ccc(SC)cc2)c1,i,-7.5*,i,i,-13,i
CC(C)CC(NC(=O)C1CCCCC1)C(=O)N1CCC2(CC1)OCCO2 (stereo not given),i,0.43,i,i,-6,i
CCC(C(=O)N1CCC2(CC1)OCCO2)c1ccccc1 (stereo not given),i,-0.49,i,i,-7,i
Cc1cc(C=O)c(C)n1C(C)C,i,-0.06,i,i,-4,i
COc1ccc(-c2cc(C(F)(F)F)n3nc(C(=O)N4CCC5(CC4)OCCO5)cc3n2)cc1OC,i,0.83,i,i,-1,i
COc1ccc(NC(c2ccccc2)P(=O)(Oc2ccccc2)Oc2ccccc2)cc1 (stereo not given),i,-0.96,i,i,-4,-6.6*
Clc1ccc2c(c1)C(OC1CN3CCC1CC3)c1ccccc1CS2 (stereo not given),i,-5.9*,i,i,-15,i
CCCCn1c(=O)c(C(=O)NCc2ccccc2)c(O)c2ccccc21,i,-1.2,i,8*,-2,i
SMILES,KCNK3 block,Kir21 block,KCNQ1 act,KCNQ1 inh,hERG rescue,KCNK9 inh
Cc1cc(OCC(=O)O)c2c3c(c(=O)oc2c1)CCCC3,i,-0.28,i,i,-3,i
CCOc1cc(C=C2C(=O)NC(=O)NC2=O)ccc1OS(=O)(=O)c1ccccc1,i,-5.5*,i,i,-10,i
Oc1cccc2cccnc12,/,-0.48,i,i,-2,-11*
C=CC[N+]1(C)C2CCC1CC(O)C2 (stereo not given),i,0.75,i,i,6.2*,i
CC(=O)OC1CC(OC2C(O)CC(OC3C(O)CC(OC4CCC5(C)C(CCC6C5CC(O)C5(C)C(C7=CC(=O)OC7)CCC65O)C4)OC3C)OC2C)OC(C)C1OC1OC(CO)C(O)C(O)C1O (stereo not given),i,/,/,/,/,/
C/C(=N\NC(=O)c1ccccc1Cl)c1c(O)n(C2CCCCC2)c(=O)[nH]c1=O,i,-0.41,i,i,-15,i
Cc1ccccc1-[n+]1c(-c2ccccc2)cc(-c2ccccc2)cc1-c1ccccc1,i,-16*,i,10*,-41,i
Oc1ccc(C2NCc3ccccc3-n3cccc32)cc1Cl (stereo not given),i,-8.9*,i,i,-12,i
CCCCn1c(O)c(C(=O)/C=C/c2ccc3c(c2)OCO3)c(=O)[nH]c1=O,i,-0.42,i,i,1,i
COc1ccc(-n2c(Cc3ccccc3)nc3ccccc3c2=O)cc1,i,-1.6,i,i,-8,i
COc1ccc(C(O)P(=O)(OC(C)C)OC(C)C)cc1 (stereo not given),i,-0.08,i,i,-9,i
Cc1cccc(CN2CCN(C(=O)Cc3ccccc3)CC2)c1,i,-0.68,i,i,-5,i
O=C(C[N+]12CCN(CC1)CC2)NCCc1ccc(Cl)cc1Cl,i,-1.4,i,i,-3,i
OCC12CO[C@@H]3c4ccccc4[C@H](OC1)N32 (stereo not given in full),i,-0.02,i,i,-10,i
NC(N)=N/N=C/c1ccc(N(c2ccccc2)c2ccccc2)cc1,i,-6.2*,i,7*,-33,i
O=P(Nc1cccnc1)(Oc1ccccc1Cl)Oc1ccccc1Cl,i,-4.8*,i,i,-18,i
Cc1cc(N2CCCC2)ccc1C=C(C#N)C#N,i,0.38,i,12*,-27,-6.7*
Cc1ccsc1/C=C1\C(=O)NC(=S)N(C)C1=O,i,0.02,i,8*,-3,i
COC(=O)C1=C(c2cccc(OCc3ccccc3)c2)C[C@@H]2CC[C@H]1N2C(=O)NCCOc1ccccc1,i,/,/,/,/,/
O/N=C/c1c[nH]c2ccccc12,i,0.01,i,i,-9,i
CCCCCCC(C)(C)c1ccc([C@@H]2C[C@H](O)CC[C@H]2CCCO)c(O)c1,-11*,/,/,/,/,/

# Bioassay records (PubChem BioAssay)
